Source: PubChem BioAssay (several laboratories)
Only some compounds are listed: those with a hit (about 5.2% of all), similar ones and a draw of the others.
core dimer inh: HCV core protein dimerization inhibition; TR-FRET GST/Flag-core106 dimerization, 1536-well; inhibition, % at 5 µM; 0.33% of 300,000 active;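 active = inhibition above the mean of all tested compounds plus 3 SD, set per screening campaign, cut at about 45% in these data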
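System: GST/Flag-tagged HCV core106 proteins. Incubation: compound-protein-antibody incubation 4 h at 22.5 °C. Technique: HTRF with 340 nm excitation, 617/671 nm emission. Medium: KF-containing HEPES buffer, pH 7.45, DTT, CHAPS, BSA. Read-out: inhibition (%) from 671 over 617 nm ratio. Also added: Eu(K)-anti-GST 90 ng/mL plus XL665-anti-Flag 1 µg/mL.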
NS3 helicase inh: inhibitors of Hepatitis C virus NS3 helicase. NS3 helicase DNA unwinding, Cy5 molecular beacon fluorescence. 0.56% of 290,000 active. inhibition, % at 10.9 µM;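 active = inhibition above the mean of all tested compounds plus 3 SD, set per campaign, cut at about 35% in these data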
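assay system = NS3 helicase fragment of HCV | buffer or medium = MOPS pH 6.5, MgCl2, DTT, Tween20, BSA | timing = 60 min unwinding reaction at 25 °C after ATP addition | signal = Cy5 beacon fluorescence read at start and 1 h | read-out basis = % inhibition of unwinding | control set = low DMSO, high thioflavine S at 110 µM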
PfM18AAP inh: PfM18AAP enzyme inhibition. recombinant PfM18AAP, H-Glu-NHMec fluorogenic cleavage. inhibition, % at 7.35 µM. 1.2% of 290,000 active;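 active = inhibition above the campaign mean inhibition over all tested compounds plus 3 SD, cut at about 28% in these data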
ALR inh: blocks human ALR sulfhydryl oxidase activity | 3.8% of 290,000 active | P55789 | purified ALR, DTT oxidation, H2O2 HRP-luminol luminescence | inhibition, % (concentration not given with the values);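 active = mean replicate inhibition above about 79%, with every replicate also reaching it, limit read from the data; inconclusive = only one of the two criteria met; inactive = mean below limit and not every replicate reaching it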
Target sequence (P55789 whole entry, looked up): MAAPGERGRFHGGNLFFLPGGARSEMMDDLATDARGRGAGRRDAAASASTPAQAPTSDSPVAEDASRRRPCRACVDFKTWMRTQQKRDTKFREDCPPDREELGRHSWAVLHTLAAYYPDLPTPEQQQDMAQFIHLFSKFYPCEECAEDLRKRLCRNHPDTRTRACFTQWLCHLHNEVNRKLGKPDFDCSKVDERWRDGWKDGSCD
EBNA-1 inh: blocks EBNA-1 binding to DNA; EBNA-1 DNA binding, fluorescence polarization; inhibition, % at 14.8 µM; 0.34% of 300,000 active; in the data active = inhibition above about 28%
ZTA DNA inh: blocks Epstein-Barr virus ZTA, an EBNA-1 counter-screen. ZTA-DNA binding, fluorescence polarization. 0.15% of 320,000 active. inhibition, % at 11 µM; in the data active = inhibition above about 33%
Target sequence (P03206 whole entry, looked up): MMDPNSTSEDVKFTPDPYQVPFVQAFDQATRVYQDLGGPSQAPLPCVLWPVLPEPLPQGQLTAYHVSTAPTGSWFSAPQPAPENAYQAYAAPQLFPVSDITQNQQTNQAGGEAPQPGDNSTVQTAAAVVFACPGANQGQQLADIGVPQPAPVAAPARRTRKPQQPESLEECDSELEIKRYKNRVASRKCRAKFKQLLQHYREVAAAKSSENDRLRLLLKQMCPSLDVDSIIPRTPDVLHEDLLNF
Each line names hits and unclear results; the compound was inactive in the other large screens.

Cc1nc2ccccc2n1CC(=O)c1ccc(O)c(O)c1	ALR inh 98 (no result: core dimer inh, NS3 helicase inh, PfM18AAP inh, EBNA-1 inh)
COc1cc(/C=C2\SC(=S)N(NC(=O)c3ccncc3)C2=O)ccc1O	ALR inh 99
Cc1cc(Nc2ccccc2C(=O)O)n(-c2cccc(Cl)c2)n1	ALR inh 98
COc1cc(C)c(CNc2ccc(OC)c(OC)c2)cc1C	ALR inh 82
COc1ccc(N(C)S(=O)(=O)c2ccc3c(c2)NC(=O)CO3)c(OC)c1	none
CCOC(=O)/C(C#N)=C1\CCCN1CC(N)=S	PfM18AAP inh 31
O=C(O)CCCN1C(=O)/C(=C\c2ccc(-c3nc4ccccc4s3)o2)SC1=S	ALR inh 94
O=C(NC1CCCC1)c1cc(-c2ccc(Cl)cc2)on1	none
Cc1ccc(-c2nc(CN3CCN(C(=O)C4CCCO4)CC3)cs2)cc1 (centres undefined)	ALR inh 99
CC(NC(=O)CCn1c(=S)[nH]c2ccsc2c1=O)c1ccccc1 (centres undefined)	ALR inh 95
O=c1nccc(SCc2ccc(Cl)cc2Cl)[nH]1	ALR inh 99
CCOc1ccc(C2/C(=C(\O)c3ccc4c(c3)OCCO4)C(=O)C(=O)N2CCN2CCOCC2)cc1OC (centres undefined)	none (no result: core dimer inh, EBNA-1 inh, ZTA DNA inh)
COc1cc(CNc2ccc(C)c(C)c2)cc(OC)c1OC	ALR inh 97
Cc1ccnc(NS(=O)(=O)c2ccc(NC(=O)c3cc(-c4ccccc4)nc4ccccc34)cc2)n1	none
Nc1nc(SCC(=O)OCc2ccccc2)[nH]c(=O)c1NC(=O)c1ccco1	ALR inh 100
O=C(O)c1cccc2c(/C=N/Nc3ccccn3)c[nH]c12	ALR inh 98
CC1(C)CC(=O)C2=C(C1)OC(=O)CC2c1cccs1 (centres undefined)	none
CCOc1cc(C(c2c(C)[nH][nH]c2=O)c2c(C)[nH][nH]c2=O)cc(Cl)c1O	PfM18AAP inh 32
CCOc1ccc(N(CC(=O)NCCc2ccc(C)cc2)S(=O)(=O)c2c(C)noc2C)cc1	none
O=C(N/N=C/c1coc2ccccc2c1=O)c1ccncc1	none (no result: core dimer inh, EBNA-1 inh, ZTA DNA inh)
Cc1ccc(NC2c3ncccc3C(=O)N2c2ccccc2C)cc1C (centres undefined)	PfM18AAP inh 29
CCN1C(=O)/C(=C2/C=Cc3ccccc3N2CC)SC1=S	ALR inh 99
O=C(COC(=O)C1CCCCC1C(=O)N1CCc2ccccc21)NCc1ccco1 (centres undefined)	core dimer inh 83
Cc1c(Cl)c(-c2n[nH]c(=S)n2-c2ccc(F)cc2)nn1C	ALR inh 91.2
O=C(O)c1ccccc1N/N=C\c1ccnc2ccccc12	none (no result: ALR inh)
Cc1occc1C(=O)NNC(=O)Nc1ccc(F)cc1F	PfM18AAP inh 30.1
CCOC(=O)c1sc(NC(=O)CCN2CCN(CC)CC2)c(C(=O)OCC)c1C	ALR inh 96
COc1ccc(-c2nc(CS(=O)CC(=O)N3CCCC3)c(C)o2)cc1 (centres undefined)	ALR inh 99.0
Cc1oc(-c2ccccc2Cl)nc1CS(=O)CC(=O)NCCc1ccccc1 (centres undefined)	ALR inh 99
Cc1ccc(N2C(=O)c3ccc(C(=O)N4CCN(c5ccc(C)c(C)c5)CC4)cc3C2=O)cc1	none
CCCOC(=O)c1c(-c2ccc(C)cc2C)csc1NC(=O)C1C2CCC(O2)C1C(=O)O (centres undefined)	PfM18AAP inh 30 (no result: ALR inh)
O=C1COc2ccc(C(=O)COC(=O)c3ccccc3F)cc2N1	none (no result: core dimer inh, NS3 helicase inh, PfM18AAP inh, EBNA-1 inh, ZTA DNA inh)
COc1ccccc1NC(=O)CSc1sc2c(O)cc(=O)[nH]c2c1C#N	ALR inh 94.5
CCOc1ccc(-c2nc(CSCC(=O)NCCN3CCOCC3)c(C)o2)cc1	ALR inh 99.2
O=C(N/N=C/c1cccn1-c1cccc(C(=O)O)c1)Nc1ccccc1	ALR inh 97
CC(=O)Nc1cccc(-c2csc(NCc3ccccc3)n2)c1	none
CCCCCCCC(=O)N/N=C/c1ccco1	none
O=C(N/N=C/c1ccc(O)cc1)c1cncc(Br)c1	ALR inh 99.5
CCOc1ccc(C(=S)N2CCCC2)c(OCC)c1	PfM18AAP inh 30
CC(=O)N1CCN(Cc2nc3ccc(Cl)cc3n2CCO)CC1	none
O=C(Cc1ccc(N2CCNC2=O)cc1)N1CCCC(Nc2cccc(F)c2)C1 (centres undefined)	ALR inh 99
Cc1cc(C)n(-c2ccc(C(=O)OCn3nnc4ccccc4c3=O)cc2)n1	none
Oc1ccc(/C=N/N2CCN(C3c4ccccc4-c4ccccc43)CC2)cc1	none (no result: ALR inh)
Cc1ccccc1NC1=C/C(=N\S(=O)(=O)c2cccs2)c2ccccc2C1=O	none
Cc1nc2ccccn2c1C(=O)Nc1ccc(Cl)cc1	none
CCOc1ccc(NS(=O)(=O)c2ccc(C(=O)N3CCN(C(C)=O)CC3)cc2)cc1	none
CC1CC1C(=O)Nc1nc(-c2cccs2)c(-c2cccs2)s1 (centres undefined)	core dimer inh 50
O=C(O)CCCN1C(=O)/C(=C\C(Cl)=C\c2ccccc2)SC1=S	ALR inh 98 (no result: core dimer inh, EBNA-1 inh, ZTA DNA inh)
Cc1ccc2nc(-c3ccc(NC(=O)CCN4C(=O)c5ccccc5C4=O)cc3)sc2c1	none
CCc1oc(C(=O)O)cc1CN(CC)CC	none
Cc1ccccc1C(=O)Nc1ccc(C(=O)N/N=C/c2ccc(O)cc2)cc1	ALR inh 94.9
Cc1cc2oc(=O)cc(CN3CCCCC3C)c2cc1Cl (centres undefined)	none
COc1ccc(CC(=O)OCC(=O)Nc2c(C)n(C)n(-c3ccccc3)c2=O)cc1OC	none (no result: core dimer inh, NS3 helicase inh, PfM18AAP inh, EBNA-1 inh)
CC(=O)Nc1ccc(NC(=O)CSc2nnc(-c3ccco3)o2)cc1	none
C[C@H](CO)N1C[C@H](C)[C@@H](CN(C)Cc2ccc(-c3ccccc3)cc2)Oc2c(NC(=O)Nc3ccc4c(c3)OCO4)cccc2C1=O	none (no result: core dimer inh, NS3 helicase inh, PfM18AAP inh, EBNA-1 inh, ZTA DNA inh)
Cc1cccc(-n2ccc(=O)c(C(=O)Nc3ccc(S(=O)(=O)Nc4nccs4)cc3)n2)c1	none
Cc1nc(-c2ccc(S(=O)(=O)Nc3ccc(Br)cc3F)cc2)co1	none
CCOc1cc(/C=C2\SC(=S)N(C(C(=O)O)c3ccccc3)C2=O)ccc1O (centres undefined)	ALR inh 100
NC(CSCc1ccccc1Cl)C(=O)O (centres undefined)	none
COc1cc2ccccc2cc1C(=O)NCCCN1CCOCC1	none (no result: NS3 helicase inh, PfM18AAP inh)
